SMILES strings stand for the structures.

Assay [1] relates to HCT-116 (colon cancer). Briefly: cell viability assay, HCT-116. The class given is cell-based. The settings on record: Homo sapiens, HCT-116, read-out: IC50(HCT-116). Summed up:
(§1)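 Cell viability assays, run on proliferating tumour lines and on quiescent IMR-90 immortalized human fibroblasts, gave IC50 values. Cell preparation and sample handling were automated. The automation protocol changed between the earlier and the later test series.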

The test system of assay [2] is quiescent IMR-90 immortalized human fibroblasts. Briefly: IMR-90 cytotoxicity assay. The class given is cell-based. The settings on record: IMR-90, read-out: IC50(cell line) IMR-90. The essentials:
as §1

A further assay has as its system A2058 (melanoma). Briefly: proliferative cell growth inhibition assay, A2058. The class given is cell-based. The settings on record: Homo sapiens, A2058, read-out: IC50(cell line) A2058. The essentials: as §1
Assay [3] relates to H522-T1 (nonsmall cell lung cancer). Briefly: proliferative cell growth inhibition assay, H522-T1. The class given is cell-based. The settings on record: H522-T1, read-out: IC50(cell line) H522-T1. The essentials:
as §1

Assay [4] concerns wide range of cancer cell lines. The settings on record: initially reported; cited from earlier work.
For assay [5], the system named is HCT-116 (colon cancer). Briefly: proliferative cell growth inhibition assay, HCT-116. The class given is cell-based. The settings on record: Homo sapiens, HCT-116, read-out: IC50(cell line) HCT-116. The essentials:
as §1

With `C=C(C)CC(OC)[C@H](O)C(=O)N[C@@H](OC)[C@@H]1C[C@@H](O)C(C)(C)[C@@H](C[C@H](O)[C@@H](C)[C@H]2Cc3c(C)c(O)cc(O)c3C(=O)O2)O1` (single isomer, unassigned; (+)) [compound 1, (+)-irciniastatin A], the IC50 (in general, the concentration at which inhibition is half-maximal) in the assay with HCT-116 (colon cancer) [1] is 0.2 nM; in assay [2], 27 nM; in the assay on A2058 (melanoma), 0.4 nM; in assay [3] it was 1 nM; with HCT-116 (colon cancer) [5], 4 nM. Besides, the “differential activities against cancer cell lines” value in assay [4] is on record as more than 10000 fold.

The values above are taken from article PMC4782725 (The Journal of Organic Chemistry, 2016).
